Variants at the floor of the assay were thinned out.
B1: tRNA (parent)
chain: GUUCCGUUGGCGUAAUGGUAACGCGUCUCCCUCCUAAGGAGAAGACUGCGGGUUCGAGUCCCGUACGGAACG

Variants of: B1
Experiment: yeast fitness relative to wild type (ratio to wild type); higher = fitter; tRNA-Arg(CCU), competitive growth, 37 C, YPD
How it was run: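 Genotype frequency changes were the basis for Darwinian fitness relative to wild type. The frequencies came from 100-nucleotide paired-end sequencing of gene amplicons from the start population and each end population of pooled yeast strains with tRNA-Arg(CCU) gene variants at the native locus. Competition ran in YPD at 37°C for 24 hours in six replicates, genotypes needed ≥ 100 starting reads, and estimates < 0.5 were set to 0.5.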
Variant GUUCCGUUGGCGUAAUGGUAACUCGUCUCCCUCCUAAGGAGAAGACUGUGGGUUAGAGUCCCGUAUGGAACG has a yeast fitness of no more than 0.5. GUUCCGUUGGCGUAAUGGUAACCCGUCUCCCUCCUAAGGAGAAGACUGGGGGUUCGAGUCCCAUACGGAACG gave a yeast fitness of no more than 0.5. Variant GUUCCGUUGGCGUAAUGGUAACCCGUCUCCCUCCUAAGCAGUAGACUGCGGUAUCGAGUCCCGUACGGAACG has a yeast fitness of no more than 0.5. GUUCCGUUGGCGUAAUGGUAACCCGUCUCCCUCCUAAGGAGAAGACUGCGGGUUCGAGUCCGGUACGGAACG showed a yeast fitness of 0.692. GUUCCGUUGGCGUAAUGGUAACCCGUCUCCCUCCUAAGGAGAAGACUGCGGGUUCGAGUGUCGUACGGAACG showed a yeast fitness of no more than 0.5. GUUCCGUUGGCGUAAUGGUAACUCGUCUCCCUCCUAAGGAGAAGACUGCGGAUUAGAGUCCCGAACGGAACG showed a yeast fitness of no more than 0.5. For GUUCCGUUGGCGUAAUGGUAACCCGGCUCCCUGCUAAGGAGAAGCCUGCGGGUUCGAGUCCCGUACGGAACG, the yeast fitness was no more than 0.5. Variant GUUCCGUUGGCGUAAUGGUAACGAGUCUCCCUCCUAAGGAGACGACUGCGGGUUCGAGUCCCGUACGGAACG has a yeast fitness of 0.55. In the case of GUUCCGUUGGCGUAAUGGUAACGAGUCUCCCUCCUAAGGAGAGGACUGCGGGUUCGAGUCCCGUACGGAACG, the yeast fitness is reported as 0.597. GUUCCGUUGGCGUAAUGGUAACCCGUCUCCCUCCUAACGUGAAGACUGCGGGUUCGACUCCCGUACGGAACG showed a yeast fitness of no more than 0.5. GUUCCGUUGGCGUAAUGGUAACCCGUCUCCCUCCUAAAGAGAAGACUGCGGGUUCGAGUCUCGUACGGAACG gave a yeast fitness of 0.578. GUUCCGUUGGCGUAAUGGUAACCCGUCUCCCUCCUAAGGAGAAGACUGCGGGAUCGAGUCCCGUACGGAACG showed a yeast fitness of 0.55. Work on GUUCCGUUGGCGUAAUGGUAACCCGUCUCCCUCCUAAGGAGAAGACUGGGGGUUCGAGUCCCGUACGGAACG yielded a yeast fitness of 0.563. GUUCCGUUGGCGUAAUGGUAACUCGUCUCCCUCCUCAGGAGAAGAUUGCCGGUUCGAGUCCCGUACCGAACG showed a yeast fitness of no more than 0.5. Variant GUUCCGUUGGCGUAAUGGUAACCCGUCACCCUCCUAAGGAGAAGACUGCGGGUUCGAGUCCCGUACGGAACG has a yeast fitness of 0.559. In the case of GUUCCGUUGGCGUAAUGGUAACUCGUCUCCCUCCUAAGGAGAAGACUGCGGGUGCGAGUCCCGUACGGAACG, the yeast fitness is reported as no more than 0.5. With GUUCCGUUGGCGUAAUGGUAACGAGUCUCCCUCCUCAGGAAAAGACUGCGGGCUCGAGUCCCGUACGGAACG the yeast fitness was no more than 0.5. In the case of GUUCCGUUGGCGUAAUGGUAACCCGUCUCCCUCCUAAGGAGAAGACUGCGGGUUCGAGUGUCGUACGAAACG, the yeast fitness is reported as no more than 0.5. Variant GUUCCGUUGGCGUAAUGGUAACCCGUCUCCCUCCUAAGGAGAAGACUGCGAGUUCGAGUCGCGUACGGUACG has a yeast fitness of no more than 0.5. Work on GUUCCGUUGGCGUAAUGGUAACCCGUCGCCCUCCUAAGGAAUAGACUGCGGGUUCGAGACCCGUACGGAACG yielded a yeast fitness of no more than 0.5. GUUCCGUUGGCGUAAUGGUAACCCGUCUCCCUCCUAAGAAGAAGACUGCGGGUUCGAGUCCCGUACGGAACG showed a yeast fitness of 0.669. GUUCCGUUGGCGUAAUGGUAACCCGUCUCCCUCCUAAGGAGAACACUGCGGGUUCGAGUCCCGUACGCAACG gave a yeast fitness of no more than 0.5. With GUUCCGUUGGCGUAAUGGUAACGAGUCUCCCUCCUAAGGAGGAGACUGUGGGUUCGAGGCCAGUACGGGACG the yeast fitness was no more than 0.5. With GUUCCGUUGGCGUAAUGGUAACGAGUCUCCCUCCUACAGAGAAGACUGCGGGUUCGAGUCCCGUACGGAACG the yeast fitness was 0.61. GUUCCGUUGGCGUAAUGGUAACCCGUCUCCCUCCUAAGGAGAAGACUGCGGGUUCAAGUCCCGUACGGAUCG gave a yeast fitness of no more than 0.5. GUUCCGUUGGCGUAAUGGUAACCCCUCUCCCUCCUAAGGAGAAGACUGCGGGUUGGAGUCCCGUACGGAACG showed a yeast fitness of no more than 0.5. Work on GUUCCGUUGGCGUAAUGGUAACCCGUCUCCCUCCUAAGGACAAGACUGCGGGUUCGAGUCCCGUAUGGAACG yielded a yeast fitness of no more than 0.5. Work on GUUCCGUUGGCGUAAUGGUAACCCGACUGCCUCCUUAGGAGAAGACUGCGGGUUCGAGUCCCGUACGGAACG yielded a yeast fitness of 0.68. Variant GUUCCGUUGGCGUAAUGGUAACGAGUCUCCCUCCUGAGGAGAGGACUGCGGGUUCGAGUCCCGUACGGAACG has a yeast fitness of no more than 0.5. For GUUCCGUUGGCGUAAUGGUAACGAGUCUCCCUCCUCAGGAGAAGACUGCGGGUUCGAGUCCCGUACGGAACG, the yeast fitness was 0.531. GUUCCGUUGGCGUAAUGGUAACCCGUCUCCCUCCUAAGGAGAAGACUGCGGGUUCGAGUCCCGUACGAUACG showed a yeast fitness of no more than 0.5. GUUCCGUUGGCGUAAUGGUAACGAGUCUCCCUCCUGAGGAGAAGACUGCGGGUUCGAGUCUCGUACGGAACG showed a yeast fitness of no more than 0.5. GUUCCGUUGGCGUAAUGGUAACGAGUCUCCCUCCUAAGGAGGAGACUGCGGGUUCGAGUCUGGUACGGAACG gave a yeast fitness of 0.541. Work on GUUCCGUUGGCGUAAUGGUAACCCGUCUCCCUCCUAAGGAGAAGACUGCGGGUUCGAGUCCCGUACAGAACG yielded a yeast fitness of 0.56. Work on GUUCCGUUGGCGUAAUGGUAACCCGUCUCCCUCCUAAGGAGAAGACUGCGGGUUCGAGUCCCGUAGGGAACG yielded a yeast fitness of no more than 0.5. For GUUCCGUUGGCGUAAUGGUAACCCGUCUCCCUCCUAAGGAGAAGACUGCGGGUUCGAGUCCCGUAAGGAACG, the yeast fitness was no more than 0.5. In the case of GUUCCGUUGGCGUAAUGGUAACGAGUCUCCCUCCUGGGGAGAAGACUGCGGGUUCGAGUCCCGUACGGAACG, the yeast fitness is reported as no more than 0.5.
